Reference: ChEMBL document CHEMBL3124843, “Synthesis, cytostatic, antimicrobial, and anti-HCV activity of 6-substituted 7-(het)aryl-7-deazapurine ribonucleosides” (J Med Chem, 2014)
Activity calls are given as the source filed them. How the calls were made is not given here.

How the values were obtained:
[1] = Cytotoxicity against human HuH7 cells infected with Hepatitis C virus subtype 2a; type: cell-based, Huh-7
[2] = test system: Hepatitis C virus; assay: Antiviral activity against Hepatitis C virus subtype 2a infected in human HuH7 cells; type: functional, organism-based, Hepacivirus hominis; conditions: genotype 2a, Huh-7
[3] = Cytotoxicity against human HuH7 cells infected with Hepatitis C virus subtype 1b; type: cell-based, Huh-7
[4] = test system: Hepatitis C virus; assay: Antiviral activity against Hepatitis C virus subtype 1b infected in human HuH7 cells; type: functional, organism-based, Hepacivirus hominis; conditions: genotype 1b, Huh-7
[5] = test system: Candida tropicalis; assay: Antifungal activity against Candida tropicalis after 48 hrs; type: functional, organism-based
[6] = test system: Pichia kudriavzevii; assay: Antifungal activity against Candida crusei after 48 hrs; type: functional, organism-based
[7] = test system: Candida parapsilosis; assay: Antifungal activity against Candida parapsilosis after 48 hrs; type: functional, organism-based
[8] = test system: Candida albicans; assay: Antifungal activity against Candida albicans after 48 hrs; type: functional, organism-based
[9] = test system: Pseudomonas aeruginosa; assay: Antibacterial activity against multi-resistant Pseudomonas aeruginosa A/16575 after 24 hrs; type: functional, organism-based
[10] = test system: Escherichia coli; assay: Antibacterial activity against multi-resistant Escherichia coli C/16702 after 24 hrs; type: functional, organism-based
[11] = test system: Staphylococcus haemolyticus; assay: Antibacterial activity against methicillin-resistant Staphylococcus haemolyticus A/16568 after 24 hrs; type: functional, organism-based
[12] = test system: Staphylococcus aureus; assay: Antibacterial activity against methicillin-resistant Staphylococcus aureus MRSA 4591 after 24 hrs; type: functional, organism-based
[13] = test system: Pseudomonas aeruginosa; assay: Antibacterial activity against Pseudomonas aeruginosa CCM 3955 after 24 hrs; type: functional, organism-based
[14] = test system: Escherichia coli; assay: Antibacterial activity against Escherichia coli CCM 3954 after 24 hrs; type: functional, organism-based
[15] = test system: Staphylococcus aureus; assay: Antibacterial activity against Staphylococcus aureus CCM 3953 after 24 hrs; type: functional, organism-based
[16] = test system: Enterococcus faecalis; assay: Antibacterial activity against Enterococcus faecalis CCM 4224 after 24 hrs; type: functional, organism-based
[17] = Antiproliferative activity against human HeLaS3 cells after 72 hrs by XTT assay; type: functional, cell-based; conditions: HeLa S3, 72 h
Outline: (§1)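 Antiproliferative test on HL-60 promyelocytic leukemia and HeLa S3 cervical carcinoma cells growing in liquid suspension.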

[18] = test system: HL-60; assay: Antiproliferative activity against human HL60 cells after 72 hrs by XTT assay; type: functional, cell-based; conditions: HL-60, 72 h; outline: as §1
[19] = test system: HepG2; assay: Antiproliferative activity against human HepG2 cells after 72 hrs by XTT assay; type: functional, cell-based; conditions: HepG2, 72 h
[20] = test system: MRC5; assay: Cytostatic activity against human MRC5 cells after 72 hrs by MTT assay; type: ADME, cell-based; conditions: MRC5, 72 h
Outline: (§2)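 IC50 is the concentration that cuts cell growth by 50%, read by quantitative metabolic MTT staining after a 3-day treatment. The resistant sublines were made by raising the concentration of the cytotoxic drug step by step. CEM-DNR-bulk (daunorubicin-selected) stably overexpresses mrp-1. K562-TAX (paclitaxel-selected) expresses only mdr-1. HCT116p53−/− carries null p53 alleles. BJ and MRC-5 are nonmalignant fibroblasts.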

[21] = test system: BJ; assay: Cytostatic activity against human BJ cells after 72 hrs by MTT assay; type: ADME, cell-based; outline: as §2
[22] = test system: HCT-116; assay: Cytostatic activity against p53-deficient human HCT116 cells after 72 hrs by MTT assay; type: functional, cell-based; conditions: HCT-116, 72 h; outline: as §2
[23] = test system: HCT-116; assay: Cytostatic activity against human HCT116 cells after 72 hrs by MTT assay; type: functional, cell-based; conditions: HCT-116, 72 h; outline: as §2
[24] = test system: A549; assay: Cytostatic activity against human A549 cells after 72 hrs by MTT assay; type: functional, cell-based; conditions: A549, 72 h; outline: as §2
[25] = test system: K562; assay: Cytostatic activity against paclitaxel-resistant human K562 cells after 72 hrs by MTT assay; type: functional, cell-based; conditions: K562, 72 h; outline: as §2
[26] = test system: K562; assay: Cytostatic activity against human K562 cells after 72 hrs by MTT assay; type: functional, cell-based; conditions: K562, 72 h; outline: as §2
[27] = Cytostatic activity against human CEM-DNR-bulk cells after 72 hrs by MTT assay; type: functional, cell-based; outline: as §2
[28] = test system: CCRF-CEM; assay: Cytostatic activity against human CCRF-CEM cells after 72 hrs by MTT assay; type: functional, cell-based; outline: as §2

Row | SMILES | CC50 [1] [µM] | EC50 [2] [µM] | CC50 [3] [µM] | EC50 [4] [µM] | Activity [5] | Activity [6] | Activity [7] | Activity [8] | Activity [9] | Activity [10] | Activity [11] | Activity [12] | Activity [13] | Activity [14] | Activity [15] | Activity [16] | IC50 [17] [µM] | IC50 [18] [µM] | IC50 [19] [µM] | IC50 [20] [µM] | also measured
1 | CSc1ncnc2c1c(-c1ccoc1)cn2[C@@H]1O[C@H](CO)[C@@H](O)[C@H]1O | > 44 | > 44 | > 44 | 4.72 | inactive | inactive | inactive | inactive | inactive | inactive | inactive | inactive | inactive | inactive | inactive | inactive | 5.39 | 0.36 | > 15 | > 100 | IC50 [21]: 98.8 µM; IC50 [22]: 0.1 µM; IC50 [23]: 0.04 µM; IC50 [24]: 0.28 µM; IC50 [25]: 3.25 µM; IC50 [26]: 0.06 µM; IC50 [27]: > 20 µM; IC50 [28]: 14.2 µM
2 | Cc1nc(N)c2c(I)cn([C@@H]3O[C@H](CO)[C@@H](O)[C@H]3O)c2n1 | > 44 | > 44 | > 44 | 2.45 | inactive | inactive | inactive | inactive | inactive | inactive | inactive | inactive | inactive | inactive | inactive | inactive | 4.18 | 2.05 | 6.31 | 85.8 | IC50 [21]: 24.6 µM; IC50 [22]: > 20 µM; IC50 [23]: > 20 µM; IC50 [24]: 12.1 µM; IC50 [25]: 1.11 µM; IC50 [26]: 5.12 µM; IC50 [27]: 3.48 µM; IC50 [28]: 9.03 µM
3 | Cc1ncnc2c1c(-c1ccccc1)cn2[C@@H]1O[C@H](CO)[C@@H](O)[C@H]1O | > 44 | > 44 | > 44 | 34.8 | inactive | inactive | inactive | inactive | inactive | inactive | inactive | inactive | inactive | inactive | inactive | inactive | > 20 | > 20 | > 20 | > 100 | IC50 [21]: > 100 µM; IC50 [22]: 95.3 µM; IC50 [23]: > 100 µM; IC50 [24]: > 20 µM; IC50 [25]: > 20 µM; IC50 [26]: > 20 µM; IC50 [27]: > 20 µM; IC50 [28]: > 20 µM
4 | CNc1ncnc2c1c(-c1ccccc1)cn2[C@@H]1O[C@H](CO)[C@@H](O)[C@H]1O | > 44 | > 44 | > 44 | > 44 | inactive | inactive | inactive | inactive | inactive | inactive | inactive | inactive | inactive | inactive | inactive | inactive | > 20 | > 20 | > 20 | > 100 | IC50 [21]: > 100 µM; IC50 [22]: > 100 µM; IC50 [23]: > 20 µM; IC50 [24]: > 20 µM; IC50 [25]: > 20 µM; IC50 [26]: > 20 µM; IC50 [27]: > 20 µM; IC50 [28]: > 20 µM
5 | O=c1[nH]cnc2c1c(-c1ccco1)cn2[C@@H]1O[C@H](CO)[C@@H](O)[C@H]1O | > 44 | > 44 | > 44 | > 44 | inactive | inactive | inactive | inactive | inactive | inactive | inactive | inactive | inactive | inactive | inactive | inactive | 5.78 | 2.2 | > 15 | > 100 | IC50 [21]: > 100 µM; IC50 [22]: > 20 µM; IC50 [23]: 18.3 µM; IC50 [24]: > 20 µM; IC50 [25]: 17.8 µM; IC50 [26]: 15.5 µM; IC50 [27]: > 20 µM; IC50 [28]: > 20 µM
6 | CN(C)c1ncnc2c1c(-c1cccs1)cn2[C@@H]1O[C@H](CO)[C@@H](O)[C@H]1O | > 44 | > 44 | > 44 | 16.8 | inactive | inactive | inactive | inactive | inactive | inactive | inactive | inactive | inactive | inactive | inactive | inactive | > 20 | 11.8 | > 20 | > 100 | IC50 [21]: > 100 µM; IC50 [22]: > 20 µM; IC50 [23]: > 20 µM; IC50 [24]: > 20 µM; IC50 [25]: > 20 µM; IC50 [26]: > 20 µM; IC50 [27]: > 20 µM; IC50 [28]: > 20 µM
7 | C#Cc1cn([C@@H]2O[C@H](CO)[C@@H](O)[C@H]2O)c2ncnc(SC)c12 | > 44 | > 44 | > 44 | 0.21 | inactive | inactive | inactive | inactive | inactive | inactive | inactive | inactive | inactive | inactive | inactive | inactive | 0.11 | 0.05 | > 15 | > 100 | IC50 [21]: 68.6 µM; IC50 [22]: 0.09 µM; IC50 [23]: 0.03 µM; IC50 [24]: 0.14 µM; IC50 [25]: 0.07 µM; IC50 [26]: 0.03 µM; IC50 [27]: 0.11 µM; IC50 [28]: > 20 µM
8 | Cc1ncnc2c1c(-c1cc3ccccc3o1)cn2[C@@H]1O[C@H](CO)[C@@H](O)[C@H]1O | > 44 | 40.2 | > 44 | 6.76 | inactive | inactive | inactive | inactive | inactive | inactive | inactive | inactive | inactive | inactive | inactive | inactive | > 20 | > 20 | > 20 | 84.4 | IC50 [21]: 93.9 µM; IC50 [22]: > 20 µM; IC50 [23]: > 20 µM; IC50 [24]: > 20 µM; IC50 [25]: > 20 µM; IC50 [26]: 19.5 µM; IC50 [27]: > 20 µM; IC50 [28]: 17.3 µM
